Among the data in ChEMBL document CHEMBL1938251, “Synthesis and evaluation of potent and selective human V1a receptor antagonists as potential ligands for PET or SPECT imaging” (Bioorg Med Chem, 2012) are Ki and permeability values, retold here.

Some results are limits rather than exact numbers.

One data set has as its target Vasopressin V2 receptor (Homo sapiens, UniProt P30518). The data set can be described thus: Binding affinity to human vasopressin V2 receptor.
A further data set concerns the target Vasopressin V1a receptor (Homo sapiens, UniProt P37288). As to the kind of experiment: Displacement of [3H]arginine-vasopressin from human Vasopressin V1a receptor after 30 mins by liquid scintillation counter. (In general: Displacement assays read how much labelled ligand stays bound in the presence of the test substance.)
The nature of data set [1]: Permeability of the compound at 25 ug/ml after 18 hrs by PAMPA-BBB assay. Background: The PAMPA barrier holds no transporters, so it reflects passive diffusion.
For the next data set, the target named is T1, Vasopressin V1b receptor (Homo sapiens, UniProt P47901).
T1 sequence (P47901 whole entry): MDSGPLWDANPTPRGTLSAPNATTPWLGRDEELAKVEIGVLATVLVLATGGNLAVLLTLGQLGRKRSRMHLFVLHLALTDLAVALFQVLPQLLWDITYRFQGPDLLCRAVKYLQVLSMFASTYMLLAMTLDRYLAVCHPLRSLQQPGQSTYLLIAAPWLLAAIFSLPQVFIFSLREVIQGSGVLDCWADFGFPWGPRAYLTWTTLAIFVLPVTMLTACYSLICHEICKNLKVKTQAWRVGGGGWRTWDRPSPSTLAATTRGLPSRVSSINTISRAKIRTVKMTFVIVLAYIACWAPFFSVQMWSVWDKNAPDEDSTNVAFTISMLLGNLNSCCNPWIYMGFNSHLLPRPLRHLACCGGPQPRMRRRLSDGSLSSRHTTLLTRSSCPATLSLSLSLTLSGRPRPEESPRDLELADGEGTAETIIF
The data set can be described thus: Binding affinity to human V1b receptor.

A short description of data set [2]: Permeability of the compound at 5 mg/ml after 18 hrs by PAMPA-BBB assay. In kind it is ADME. The note with it: in the assay text read “25 ug/ml” for “5 mg/ml”. The gist of the method: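 PAMPA-BBB: DMSO stocks (5 mg/mL) diluted 200-fold into universal buffer pH 7.4, giving 25 μg/mL in the donor wells. The filter membrane was coated with porcine brain lipid in dodecane (20 mg/mL), with buffer pH 7.4 as acceptor. Plates stood undisturbed at room temperature for 18 h. Verapamil and theophylline served as high- and low-permeability standards. Pe was calculated by the Faller equation.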

Sequence of Vasopressin V2 receptor (P30518 whole entry): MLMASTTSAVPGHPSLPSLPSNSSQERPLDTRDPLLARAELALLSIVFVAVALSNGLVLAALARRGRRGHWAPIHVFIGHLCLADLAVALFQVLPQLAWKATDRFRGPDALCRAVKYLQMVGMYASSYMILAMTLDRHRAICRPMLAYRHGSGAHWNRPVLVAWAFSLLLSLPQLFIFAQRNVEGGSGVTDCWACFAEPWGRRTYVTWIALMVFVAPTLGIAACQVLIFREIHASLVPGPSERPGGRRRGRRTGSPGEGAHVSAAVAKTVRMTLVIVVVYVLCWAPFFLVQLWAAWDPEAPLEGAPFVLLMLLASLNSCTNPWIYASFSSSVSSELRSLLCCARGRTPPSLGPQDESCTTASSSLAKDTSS
Sequence of Vasopressin V1a receptor (P37288 whole entry, the tested form may be a part): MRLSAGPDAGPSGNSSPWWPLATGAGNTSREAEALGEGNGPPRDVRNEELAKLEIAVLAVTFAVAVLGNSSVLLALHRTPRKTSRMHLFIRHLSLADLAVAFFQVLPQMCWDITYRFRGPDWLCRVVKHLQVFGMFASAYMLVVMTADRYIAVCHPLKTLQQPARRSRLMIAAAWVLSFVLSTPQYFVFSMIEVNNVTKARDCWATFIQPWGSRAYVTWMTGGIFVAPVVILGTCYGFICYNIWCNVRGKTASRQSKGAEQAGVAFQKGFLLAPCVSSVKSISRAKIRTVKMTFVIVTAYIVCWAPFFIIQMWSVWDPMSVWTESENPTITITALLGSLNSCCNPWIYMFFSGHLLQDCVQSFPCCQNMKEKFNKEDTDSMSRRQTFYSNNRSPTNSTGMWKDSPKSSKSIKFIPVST

Usually Ki stands for the equilibrium dissociation constant of an inhibitor or competing ligand from its target. A lower Ki goes with a stronger hold on the target. As to `Cc1cccc(/C=C/[C@@H]2[C@H](N3C(=O)OC[C@@H]3c3ccccc3)C(=O)N2[C@H](CC(=O)N2CCC(N3CCCCC3)CC2)C(=O)N[C@H](C)c2ccccc2)c1`, the Ki on Vasopressin V2 receptor was over 10000 nM; at Vasopressin V1a receptor, 0.63 nM; at Vasopressin V1b receptor, 1300 nM. For the same compound, the permeability in data set [1] turned out to be 4.5 ×10⁻⁶ cm/s.

As to `C[C@@H](NC(=O)[C@@H](CC(=O)N1CCC(N2CCCCC2)CC1)N1C(=O)[C@@H](N2C(=O)OC[C@@H]2c2ccccc2)[C@H]1/C=C/c1cccc(F)c1)c1ccccc1`, the Ki at Vasopressin V2 receptor was over 10000 nM; on Vasopressin V1a receptor, 0.61 nM; at Vasopressin V1b receptor it was 1150 nM. This compound also registered a permeability in data set [1] of 5.3 ×10⁻⁶ cm/s.

Take `C[C@@H](NC(=O)[C@@H](CC(=O)N1CCC(N2CCCCC2)CC1)N1C(=O)[C@@H](N2C(=O)OC[C@@H]2c2ccccc2)[C@H]1/C=C/c1cccc(I)c1)c1ccccc1`: the inhibition constant Ki at Vasopressin V2 receptor and at Vasopressin V1b receptor was over 1000 nM throughout. In addition, the permeability in data set [2] came to 2.2 ×10⁻⁶ cm/s.
